The nature of assay [1]: Antiproliferative activity against human CNE2 cells after 48 hrs by SRB assay. Type of assay: functional, cell-based. Conditions: CNE-2, 48 h. The gist of the method: (§1)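 SRB assay on cells in RPMI-1640 with 2 mM glutamine, 10% FBS and penicillin/streptomycin at 37 °C and 5% CO2. Seeded at 5000 cells/well and grown 24 h, then compounds added in triplicate (DMSO 0.5% final) for 48 h. Fixed with TCA at 4 °C for 1 h, stained with SRB, dye dissolved in 10 mM Tris pH 10.4, OD read at 515 nm. IC50 from nonlinear dose-response fit; experiments run at least twice.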

The subject of a further assay is MCF7. In words: Antiproliferative activity against human MCF7 cells after 48 hrs by SRB assay. Type of assay: functional, cell-based. Conditions: MCF7, 48 h. The gist of the method:
as §1

Assay [2] in a line: Inhibition of TNFalpha-induced NF-kappaB translocation in human A549 cells incubated at 37 degC for 30 mins by high content analysis based immunofluorescence assay. Type of assay: cell-based. Conditions: A549, 0.5 h. Put shortly: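 A549 cells at 2000/well grown 24 h, then compound added in duplicate (DMSO 0.5% final) for 30 min at 37 °C. Stimulated with TNFα at 10 ng/mL final for 30 min, then fixed with 4% paraformaldehyde and permeabilized with Triton X-100. Stained with anti-p65 and DyLight 488 secondary plus Hoechst, imaged on ArrayScan. Nuclear minus cytoplasmic intensity, background-subtracted, given as % of TNFα-only control. IC50 from this; repeated at least twice.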

Another assay deals with A549. In words: Antiproliferative activity against human A549 cells after 48 hrs by SRB assay. Conditions: A549, 48 h. The assay is classed as functional, cell-based. Put shortly:
as §1

For assay [3], the target named is T1, RAC-alpha serine/threonine-protein kinase (Homo sapiens, UniProt P31749). The assay is described as follows: Inhibition of AKT1 by AKT1/PKBalpha KinEASE FP fluorescein green assay. The gist of the method: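 Kinase reaction with Akt1 enzyme (amount giving 70% activity) and STK Substrate 3 (10 µM final) in 50 mM HEPES pH 7.2, 0.01% BSA, 5 mM MgCl2, 1 mM DTT, preincubated with compound 10 min at 25 °C. ATP (100 µM final) starts reaction, run 1 h at 25 °C. Stopped with phospho-STK tracer plus antibody, 6 h, then FP read (ex 470/em 530 nm). IC50 by nonlinear fit; triplicates, repeated twice.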

The subject of a further assay is HepG2. In words: Antiproliferative activity against human HepG2 cells after 48 hrs by SRB assay. Type of assay: functional, cell-based. Conditions: HepG2, 48 h. Put shortly:
as §1

The next assay has as its system SW480. In words: Antiproliferative activity against human SW480 cells after 48 hrs by SRB assay. The assay is classed as functional, cell-based. Conditions: SW480, 48 h. Put shortly:
as §1

In assay [4] the target is T1, RAC-alpha serine/threonine-protein kinase. In words: Inhibition of AKT1-mediated GSK3beta phosphorylation in human A549 cells incubated for 12 hrs by Western blot. Type of assay: cell-based. The gist of the method: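 A549 cells grown to 70% confluence, exposed 12 h to compound at 0.125–1.0 µM. Lysed in NP-40 buffer with protease inhibitors, then equal protein run on 10% SDS-PAGE and transferred to PVDF. Probed with anti-phospho-GSK3β (S9) at 1:1000 overnight at 4 °C, then HRP secondary at 1:5000.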

T1 sequence (P31749 whole entry): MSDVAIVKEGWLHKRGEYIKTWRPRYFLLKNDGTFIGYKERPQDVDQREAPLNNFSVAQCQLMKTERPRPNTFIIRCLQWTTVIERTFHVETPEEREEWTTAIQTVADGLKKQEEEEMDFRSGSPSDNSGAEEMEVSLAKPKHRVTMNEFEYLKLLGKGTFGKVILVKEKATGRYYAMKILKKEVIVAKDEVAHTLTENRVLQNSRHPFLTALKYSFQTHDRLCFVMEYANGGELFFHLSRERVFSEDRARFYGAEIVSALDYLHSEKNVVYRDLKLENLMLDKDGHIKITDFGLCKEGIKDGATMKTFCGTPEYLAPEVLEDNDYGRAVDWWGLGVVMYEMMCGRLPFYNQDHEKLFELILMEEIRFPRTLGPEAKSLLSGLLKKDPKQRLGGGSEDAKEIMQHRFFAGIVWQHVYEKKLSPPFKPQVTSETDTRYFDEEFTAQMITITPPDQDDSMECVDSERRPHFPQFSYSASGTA

For `COc1ccc(OC)c(/C=C/C(=O)C(=Cc2cc(Br)c(O)c(OC)c2)C(=O)/C=C/c2cc(OC)ccc2OC)c1`, the IC50 in assay [1] amounted to 420 nM; in the assay on MCF7 it was 580 nM; in assay [2], 4190 nM; in the assay with A549 it was 220 nM; in assay [3], 5020 nM; with HepG2 it was 280 nM. This compound also showed an IC50 with SW480 of 490 nM.
In the case of `COc1cc(C=C(C(=O)/C=C/c2cccc(OC)c2OC)C(=O)/C=C/c2cccc(OC)c2OC)ccc1O`, the IC50 in assay [1] was 280 nM; in the assay on MCF7, 480 nM; in assay [2] it was 1710 nM; in the assay on A549 it was 130 nM; in assay [3] it was 810 nM; with HepG2, 200 nM. Besides, the IC50 in the assay with SW480 was determined as 430 nM. Besides, the inhibition entry in assay [4] is “Dose-dependent effect”.
Turning to `COc1ccc(/C=C/C(=O)C(=Cc2ccc(OC)c(O)c2)C(=O)/C=C/c2ccc(OC)cc2OC)c(OC)c1`, the IC50 in assay [1] stood at 760 nM; in the assay with MCF7 it was 1600 nM; in assay [2] it was 12300 nM; in the assay with A549, 380 nM; in assay [3], 1660 nM; with HepG2, 390 nM. In addition, in the assay on SW480, the IC50 is 1370 nM.

The record behind these values is ChEMBL document CHEMBL2062524, “Synthesis, cytotoxicity of new 4-arylidene curcumin analogues and their multi-functions in inhibition of both NF-κB and Akt signalling” (Eur J Med Chem, 2012).
